In article PMC4152746 (Cell Research, 2014):
Where a SMILES comes first, the peptide text is derived from it. Where no end group is shown, it is not given here. [ ]: non-standard residue; d: D form. The star is where a group is joined. pY = N[C@@H](Cc1ccc(OP(=O)(O)O)cc1)C(=O)O; Cbz = O=C(OCc1ccccc1)*

Columns and labels:
PTPN18 [1] = target: T1, PTPN18 (Homo sapiens, UniProt Q99952); experiment: pNPP phosphatase assay; assay type: biochemical; details: PTPN18 versus PTP1B, DMG buffer, 37 °C
T1 sequence (Q99952 6-300): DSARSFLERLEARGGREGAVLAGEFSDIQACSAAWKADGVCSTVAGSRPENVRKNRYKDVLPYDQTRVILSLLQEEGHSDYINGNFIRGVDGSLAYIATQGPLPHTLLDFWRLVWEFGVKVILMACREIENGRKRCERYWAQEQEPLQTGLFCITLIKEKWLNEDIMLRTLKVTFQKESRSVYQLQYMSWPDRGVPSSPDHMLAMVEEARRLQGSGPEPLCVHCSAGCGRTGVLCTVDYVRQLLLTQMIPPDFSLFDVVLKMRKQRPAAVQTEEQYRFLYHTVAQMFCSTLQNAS

[2] = system: HER2 level in HepG2 cells; experiment: EGF-induced HER2 degradation with proteasome inhibitor; assay type: cell-based; details: 100 ng/ml EGF
Summary of the method: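 HepG2 cells are transfected with control vector or PTPN18, preincubated with MG-132, then exposed to EGF for a time course. HER2 is detected by western blot with a specific antibody and quantified.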

PTPN18 [3] = target: T1, PTPN18; experiment: PTPN18-catalyzed hydrolysis of pY-containing peptides; assay type: biochemical; details: for Kcat/Km of PTPN18: calculated; for Kcat/Km of PTPN18 / Kcat for PTPN18 catalysis: range over the three peptides, pH 6.5, 37 °C, 10 nM PTPN18
Summary of the method: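 Peptide dephosphorylation by the phosphatase, read by two methods: tyrosine fluorescence gain (excitation 280 nm, emission 305 nm) and an end-point inorganic phosphate assay at 620 nm. Conditions were 37 °C in 50 mM 3,3-dimethylglutarate pH 6.5, 1 mM DTT, 1 mM EDTA, ionic strength 0.15 M. Reactions started with enzyme at 10 nM final. Kinetics came from nonlinear least-squares regression.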

[4] = system: PTPN18 mutants V65A, V65I, P272M; experiment: Catalytic activity of PTPN18 pY+1 pocket mutants towards HER2 phospho-peptides; assay type: biochemical, human; details: mutations V65A, V65I and P272M versus wild type
Summary of the method: (§1)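 Recombinant PTPN18 (wild type or mutant) hydrolysing pY-containing peptides at 37 °C in 50 mM 3,3-dimethylglutarate, pH 6.5, 1 mM DTT, 1 mM EDTA, ionic strength 0.15 M. Reactions are started by adding enzyme to 10 nM final. Read-out is tyrosine fluorescence (ex 280/em 305 nm) or inorganic-phosphate end-point at 620 nm. Kinetics are fitted by nonlinear least-squares regression.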

[5] = system: PTPN18 mutants R198A, R198E; experiment: Catalytic activity of PTPN18 R198 mutants towards HER2 phospho-peptides; assay type: biochemical, human; details: R198 changed to Ala or Glu versus wild type
Summary of the method: as §1

PTPN18 V65A = target: T2, PTPN18 V65A (UniProt Q99952 1-460, V65A); experiment: cell-based or functional assay
T2 sequence (looked up): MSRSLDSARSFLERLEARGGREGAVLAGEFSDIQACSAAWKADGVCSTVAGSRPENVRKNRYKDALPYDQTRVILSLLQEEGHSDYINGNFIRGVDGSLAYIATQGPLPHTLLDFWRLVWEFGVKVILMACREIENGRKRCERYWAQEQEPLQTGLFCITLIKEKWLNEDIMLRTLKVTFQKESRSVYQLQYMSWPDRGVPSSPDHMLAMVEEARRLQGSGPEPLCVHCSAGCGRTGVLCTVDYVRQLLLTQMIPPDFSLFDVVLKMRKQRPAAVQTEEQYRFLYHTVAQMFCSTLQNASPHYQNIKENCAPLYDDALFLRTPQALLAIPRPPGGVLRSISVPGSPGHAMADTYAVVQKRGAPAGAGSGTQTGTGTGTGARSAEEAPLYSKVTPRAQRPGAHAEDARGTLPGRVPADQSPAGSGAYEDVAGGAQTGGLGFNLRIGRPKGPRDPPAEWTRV

PTPN18 V65I = target: T3, PTPN18 V65I (UniProt Q99952 1-460, V65I); experiment: cell-based or functional assay
T3 sequence (looked up): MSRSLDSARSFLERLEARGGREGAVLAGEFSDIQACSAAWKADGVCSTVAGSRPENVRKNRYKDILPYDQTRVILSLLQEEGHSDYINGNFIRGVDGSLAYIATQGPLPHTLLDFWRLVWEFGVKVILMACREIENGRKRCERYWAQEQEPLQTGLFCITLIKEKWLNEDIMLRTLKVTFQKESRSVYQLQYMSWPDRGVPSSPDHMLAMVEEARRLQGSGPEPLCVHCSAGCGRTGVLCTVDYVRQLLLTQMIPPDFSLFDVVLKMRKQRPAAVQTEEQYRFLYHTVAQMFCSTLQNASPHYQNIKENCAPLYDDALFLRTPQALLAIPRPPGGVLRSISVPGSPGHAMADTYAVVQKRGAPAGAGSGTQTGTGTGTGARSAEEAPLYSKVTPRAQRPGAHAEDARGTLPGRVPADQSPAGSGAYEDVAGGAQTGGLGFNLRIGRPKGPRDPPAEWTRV

PTPN18 P272M = target: T4, PTPN18 P272M (UniProt Q99952 1-460, P272M); experiment: cell-based or functional assay
T4 sequence (looked up): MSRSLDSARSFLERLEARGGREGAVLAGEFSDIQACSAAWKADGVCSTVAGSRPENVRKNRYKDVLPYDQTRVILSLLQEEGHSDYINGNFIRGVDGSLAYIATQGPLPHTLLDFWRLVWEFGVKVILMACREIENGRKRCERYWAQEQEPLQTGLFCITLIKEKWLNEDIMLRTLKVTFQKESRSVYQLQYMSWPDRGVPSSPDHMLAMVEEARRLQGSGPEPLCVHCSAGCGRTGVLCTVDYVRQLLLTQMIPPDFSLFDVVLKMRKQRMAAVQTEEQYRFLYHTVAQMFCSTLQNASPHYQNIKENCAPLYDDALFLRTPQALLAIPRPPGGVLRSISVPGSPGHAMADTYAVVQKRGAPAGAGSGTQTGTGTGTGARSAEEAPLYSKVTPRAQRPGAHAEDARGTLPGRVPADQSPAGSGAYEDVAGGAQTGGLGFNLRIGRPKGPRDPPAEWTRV

## O=[N+]([O-])c1ccc(OP(=O)(O)O)cc1 [pNPP, para-nitrophenyl phosphate]
PTPN18 [1]
  Kcat/Km of PTPN18 lower than that of PTP1B: 2000 fold

## CC(C)C[C@@H](C=O)NC(=O)[C@H](CC(C)C)NC(=O)[C@H](CC(C)C)NC(=O)OCc1ccccc1 [MG132] (Cbz-Leu-Leu-Leu-aldehyde)
[2]; HepG2 cells transfected with PTPN18, 5 μM MG-132 for 16 h
  Effect on PTPN18-overexpression-promoted HER2 degradation: almost abolished
[2]; HepG2 cells, 5 μM MG-132 preincubated for 16 h
  Endogenous HER2 expression level: significantly increased

## Ac-ENPE pY^1196 LTPQ-NH2 [HER2 pY^1196]
PTPN18 [3]
  Kcat/Km of PTPN18 relative to its Kcat/Km towards HER2 pY^1248: approximately half
  Kcat/Km of PTPN18: 400000 to 800000 M⁻¹ s⁻¹
  Kcat for PTPN18 catalysis: 4 to 11.2 s⁻¹
[4]
  Decrease of PTPN18 activity towards the peptide by mutation: > 2 fold

## Ac-ENPEpY^1248 LGLD-NH2 [HER2 pY^1248]
PTPN18 [3]
  Kcat/Km of PTPN18: 400000 to 800000 M⁻¹ s⁻¹
  Kcat for PTPN18 catalysis: 4 to 11.2 s⁻¹
[4]
  Decrease of PTPN18 activity towards the peptide by mutation: > 2 fold
[5]
  Decrease of PTPN18 activity towards the peptide by mutation: 2-3 fold

## PLQRpY^1112 SEDP [HER2 pY^1112]
PTPN18 [3]
  Kcat/Km of PTPN18: 400000 to 800000 M⁻¹ s⁻¹
  Kcat for PTPN18 catalysis: 4 to 11.2 s⁻¹
[5]
  Decrease of PTPN18 activity towards the peptide by mutation: 2-3 fold

## HER2 pY^1221pY^1222: HER2 doubly phosphorylated Y1221/Y1222 site phospho-peptide (FDNL[pY][pY]WDQD)
PTPN18 [3]
  PTPN18 activity towards the peptide (in words): very weak activity

B1: HER2 pY1248 phospho-peptide (Ac-ENPEpY1248LGLD-NH2) (peptide)
peptide: Ac-ENPE[pY]LGLD-NH2
SMILES: CC(=O)N[C@@H](CCC(=O)O)C(=O)N[C@@H](CC(N)=O)C(=O)N1CCC[C@H]1C(=O)N[C@@H](CCC(=O)O)C(=O)N[C@@H](Cc1ccc(OP(=O)(O)O)cc1)C(=O)N[C@@H](CC(C)C)C(=O)NCC(=O)N[C@@H](CC(C)C)C(=O)N[C@@H](CC(=O)O)C(N)=O
PTPN18 V65A
  decrease of PTPN18 activity towards the peptide (Figure 6B): > 2 fold
PTPN18 V65I
  decrease of PTPN18 activity towards the peptide (Figure 6B): > 2 fold
PTPN18 P272M
  decrease of PTPN18 activity towards the peptide (Figure 6B): > 2 fold

B2: HER2 pY1196 phospho-peptide (Ac-ENPEpY1196LTPQ-NH2) (peptide)
peptide: Ac-ENPE[pY]LTPQ-NH2
SMILES: CC(=O)N[C@@H](CCC(=O)O)C(=O)N[C@@H](CC(N)=O)C(=O)N1CCC[C@H]1C(=O)N[C@@H](CCC(=O)O)C(=O)N[C@@H](Cc1ccc(OP(=O)(O)O)cc1)C(=O)N[C@@H](CC(C)C)C(=O)N[C@H](C(=O)N1CCC[C@H]1C(=O)N[C@@H](CCC(N)=O)C(N)=O)[C@@H](C)O
PTPN18 V65A
  decrease of PTPN18 activity towards the peptide (Figure 6B): > 2 fold
PTPN18 V65I
  decrease of PTPN18 activity towards the peptide (Figure 6B): > 2 fold
PTPN18 P272M
  decrease of PTPN18 activity towards the peptide (Figure 6B): > 2 fold
